Measured values as given in ChEMBL document CHEMBL4177769, “Highly Selective and Potent Ectonucleotide Pyrophosphatase-1 (NPP1) Inhibitors Based on Uridine 5'-Pα,α-Dithiophosphate Analogues” (J Med Chem, 2018).
Values belong to the compound of their own block, whether it stands above or below them. Calls of active or inactive are those of the source. The calls are words filed in the database; no cut-off is given here.

Experiments:
[1] = Drug level treated with diuridine 5'-O-Palpha,alpha,5''-O-Palpha,alpha-tetrathiotetraphosphate at 2 mM at pD 12.6 at room temperature after 16 days by 31P NMR method; assay type: physicochemical; settings: 384 h, 2000 µM
[2] = Drug level treated with UTP 5'-O-Palpha,alpha-dithiophosphate at 2 mM at pH 11.7 at room temperature after 25 days by 31P NMR method; assay type: physicochemical; settings: pH 11.7, 600 h, 2000 µM
[3] = Drug level treated with UTP 5'-O-Palpha,alpha-dithiophosphate-beta,gamma-methylene at 2 mM at pH 11.7 at room temperature after 25 days by 31P NMR method; assay type: physicochemical; settings: pH 11.7, 600 h, 2000 µM
[4] = Drug level treated with UTP 5'-O-Palpha,alpha-dithiophosphate-beta,gamma-methylene at 2 mM at pH 1.7 at room temperature after 25 days by 31P NMR method; assay type: physicochemical; settings: pH 1.7, 600 h, 2000 µM
[5] = Drug metabolism at 2 mM at pH 1.7 at room temperature after 28 days by 31P NMR method; assay type: physicochemical; settings: read-out: Drug metabolism
[6] = Drug metabolism at 2 mM at acidic pH after 5 days by 31P NMR method; assay type: physicochemical; settings: read-out: Drug metabolism
[7] = Drug metabolism at 2 mM at basic pH after 5 days by 31P NMR method; assay type: physicochemical; settings: read-out: Drug metabolism
[8] = Drug metabolism at 2 mM at pH 1.7 at room temperature after 20 days by 31P NMR method; assay type: physicochemical; settings: read-out: Drug metabolism
[9] = Drug metabolism at 2 mM at pH 11.7 at room temperature after 20 days by 31P NMR method; assay type: physicochemical; settings: read-out: Drug metabolism
[10] = Half life of the compound at pH 7.4; assay type: physicochemical
[11] = biological target: T1, Ectonucleotide pyrophosphatase/phosphodiesterase family member 1 (Homo sapiens) (UniProt P22413); assay: Inhibition of human NPP1 at 100 uM using ATP as substrate preincubated for 3 mins followed by substrate addition measured after 25 mins
T1 sequence (whole entry): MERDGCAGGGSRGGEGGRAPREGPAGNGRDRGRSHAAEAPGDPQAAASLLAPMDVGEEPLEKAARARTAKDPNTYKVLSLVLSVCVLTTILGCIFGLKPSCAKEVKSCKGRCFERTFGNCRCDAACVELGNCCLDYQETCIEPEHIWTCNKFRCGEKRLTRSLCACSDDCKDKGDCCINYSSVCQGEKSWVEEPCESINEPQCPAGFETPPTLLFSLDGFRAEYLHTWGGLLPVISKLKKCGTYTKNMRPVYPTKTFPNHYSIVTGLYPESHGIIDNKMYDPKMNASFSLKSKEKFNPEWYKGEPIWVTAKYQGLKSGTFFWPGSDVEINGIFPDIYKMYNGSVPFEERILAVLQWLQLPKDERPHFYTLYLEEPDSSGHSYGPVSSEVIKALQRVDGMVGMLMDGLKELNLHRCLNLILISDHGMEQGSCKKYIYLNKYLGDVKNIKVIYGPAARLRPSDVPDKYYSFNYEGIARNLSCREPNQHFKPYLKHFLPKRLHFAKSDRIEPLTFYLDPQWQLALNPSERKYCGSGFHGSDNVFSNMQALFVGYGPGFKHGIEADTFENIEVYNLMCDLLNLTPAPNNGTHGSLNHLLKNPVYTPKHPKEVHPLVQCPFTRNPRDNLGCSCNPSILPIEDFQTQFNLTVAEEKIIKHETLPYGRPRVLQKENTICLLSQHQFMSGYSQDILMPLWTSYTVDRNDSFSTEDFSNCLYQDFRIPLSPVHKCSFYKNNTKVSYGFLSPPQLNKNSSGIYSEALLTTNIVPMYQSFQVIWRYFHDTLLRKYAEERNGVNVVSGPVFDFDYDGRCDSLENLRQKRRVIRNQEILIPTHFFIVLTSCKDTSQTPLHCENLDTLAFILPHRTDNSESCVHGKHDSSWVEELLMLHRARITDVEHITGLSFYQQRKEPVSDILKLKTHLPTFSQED
Method in brief: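 Human NPP1 cell lysate in mM 1 CaCl2, 140 NaCl, 5 KCl, 50 Tris pH 8.5, 37 °C. Compound at 100 μM, 3 min preincubation, 100 μM ATP substrate. Stopped after 25 min by heating 2 min at 95 °C. Pyrophosphate measured with a commercial kit.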

[12] = biological target: P2Y purinoceptor 4 (Homo sapiens) (UniProt P51582); assay: Agonist activity at recombinant human P2RY4 expressed in AD293 cells assessed as increase in intracellular calcium levels by Fluo-4/AM dye-based spectrofluorometer; assay type: functional, cell-based
Method in brief: (§1)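 Human P2Y2, P2Y4 or P2Y6 receptor stably expressed in AD293 cells. Compound at 100 μM. Agonism read as change in intracellular calcium (Δ[Ca2+]i), with UDP or UTP as control.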

[13] = biological target: T2, Ectonucleotide pyrophosphatase/phosphodiesterase family member 3 (Homo sapiens) (UniProt O14638); assay: Inhibition of human NPP3 at 100 uM using pNP-TMP as substrate preincubated for 3 mins followed by substrate addition measured after 15 mins
T2 sequence (whole entry): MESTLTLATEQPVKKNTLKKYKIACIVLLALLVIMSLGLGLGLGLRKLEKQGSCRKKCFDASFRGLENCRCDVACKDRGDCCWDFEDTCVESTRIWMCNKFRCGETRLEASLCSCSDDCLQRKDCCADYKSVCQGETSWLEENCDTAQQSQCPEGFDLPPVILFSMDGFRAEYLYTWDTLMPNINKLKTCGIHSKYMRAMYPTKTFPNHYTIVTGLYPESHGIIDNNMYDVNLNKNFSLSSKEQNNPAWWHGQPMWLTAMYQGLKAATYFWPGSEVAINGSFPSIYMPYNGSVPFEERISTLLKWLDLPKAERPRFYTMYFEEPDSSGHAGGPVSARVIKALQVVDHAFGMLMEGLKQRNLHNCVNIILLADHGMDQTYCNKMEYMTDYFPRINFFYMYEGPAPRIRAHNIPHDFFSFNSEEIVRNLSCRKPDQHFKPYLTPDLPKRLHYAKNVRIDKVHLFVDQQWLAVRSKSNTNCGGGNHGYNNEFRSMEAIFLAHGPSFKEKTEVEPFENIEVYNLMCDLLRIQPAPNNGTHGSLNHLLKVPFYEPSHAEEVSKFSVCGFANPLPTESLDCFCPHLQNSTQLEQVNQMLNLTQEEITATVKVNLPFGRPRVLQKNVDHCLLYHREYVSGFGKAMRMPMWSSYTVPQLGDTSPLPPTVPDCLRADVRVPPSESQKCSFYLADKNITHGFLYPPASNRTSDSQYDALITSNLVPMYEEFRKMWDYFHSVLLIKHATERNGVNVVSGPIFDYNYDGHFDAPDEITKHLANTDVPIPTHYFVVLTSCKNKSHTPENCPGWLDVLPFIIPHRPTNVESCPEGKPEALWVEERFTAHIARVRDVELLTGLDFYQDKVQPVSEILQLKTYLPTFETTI
Method in brief: (§2)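 Human NPP1 (4−5 μg) or NPP3 (12−14 μg) cell lysate in mM 1 CaCl2, 140 NaCl, 5 KCl, 50 Tris pH 8.5, 37 °C. Compound at 100 μM, 3 min preincubation, 100 μM pNP-TMP substrate. p-Nitrophenol read at 405 nm after 15 min. Blank with enzyme added at end subtracted. Activity without compound taken as 100%. At least two independent experiments in triplicate.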

[14] = biological target: P2Y purinoceptor 6 (Homo sapiens) (UniProt Q15077); assay: Agonist activity at recombinant human P2RY6 expressed in AD293 cells assessed as increase in intracellular IP1 levels; assay type: functional, cell-based
Method in brief: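 Human P2Y6 receptor stably expressed in AD293 cells. Compound at 100 μM. Gq activation read as accumulation of inositol 1-phosphate (IP1).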

[15] = biological target: P2Y purinoceptor 6 (Homo sapiens) (UniProt Q15077); assay: Agonist activity at recombinant human P2RY6 expressed in AD293 cells assessed as increase in intracellular calcium levels by Fluo-4/AM dye-based spectrofluorometer; assay type: functional, cell-based; method in brief: as §1
[16] = biological target: T1, Ectonucleotide pyrophosphatase/phosphodiesterase family member 1 (Homo sapiens); assay: Inhibition of human NPP1 at 100 uM using pNP-TMP as substrate preincubated for 3 mins followed by substrate addition measured after 15 mins relative to control; method in brief: as §2
[17] = biological target: P2Y purinoceptor 2 (Homo sapiens) (UniProt P41231); assay: Agonist activity at recombinant human P2RY2 expressed in AD293 cells assessed as increase in intracellular calcium levels by Fluo-4/AM dye-based spectrofluorometer; assay type: functional, cell-based; method in brief: as §1
[18] = Stability of the compound assessed as air oxidation at room temperature at 1.8 mM after 3 weeks by 31P NMR method; assay type: physicochemical; settings: 504 h, 1800 µM
[19] = biological target: T3, Ectonucleoside triphosphate diphosphohydrolase 3 (Homo sapiens) (UniProt O75355); assay: Inhibition of human NTPDase3 at 100 uM using ATP as substrate preincubated for 3 mins followed by substrate addition measured after 10 mins by malachite green reagent-based assay
T3 sequence (whole entry): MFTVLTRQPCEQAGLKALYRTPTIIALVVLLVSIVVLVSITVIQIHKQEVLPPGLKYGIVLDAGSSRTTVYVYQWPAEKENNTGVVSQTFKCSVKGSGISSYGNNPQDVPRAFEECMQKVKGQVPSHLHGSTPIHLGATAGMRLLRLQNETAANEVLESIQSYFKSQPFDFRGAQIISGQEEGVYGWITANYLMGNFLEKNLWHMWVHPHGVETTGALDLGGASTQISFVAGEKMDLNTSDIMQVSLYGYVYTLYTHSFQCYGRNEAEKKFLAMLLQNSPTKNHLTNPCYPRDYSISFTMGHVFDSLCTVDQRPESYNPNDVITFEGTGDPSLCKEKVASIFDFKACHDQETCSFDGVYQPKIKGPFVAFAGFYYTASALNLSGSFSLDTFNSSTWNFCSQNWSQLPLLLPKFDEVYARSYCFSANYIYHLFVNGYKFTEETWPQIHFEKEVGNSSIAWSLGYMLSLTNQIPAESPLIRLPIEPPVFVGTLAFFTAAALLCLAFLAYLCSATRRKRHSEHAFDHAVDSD
Method in brief: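 Compound at 100 μM, 3 min preincubation, 100 μM ATP, 10 min. Stopped with malachite green; Pi read at 630 nm. Blank with enzyme added after stop subtracted. Activity with ATP alone taken as 100%.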

Sequence of P2Y purinoceptor 6 (Homo sapiens) (Q15077 whole entry): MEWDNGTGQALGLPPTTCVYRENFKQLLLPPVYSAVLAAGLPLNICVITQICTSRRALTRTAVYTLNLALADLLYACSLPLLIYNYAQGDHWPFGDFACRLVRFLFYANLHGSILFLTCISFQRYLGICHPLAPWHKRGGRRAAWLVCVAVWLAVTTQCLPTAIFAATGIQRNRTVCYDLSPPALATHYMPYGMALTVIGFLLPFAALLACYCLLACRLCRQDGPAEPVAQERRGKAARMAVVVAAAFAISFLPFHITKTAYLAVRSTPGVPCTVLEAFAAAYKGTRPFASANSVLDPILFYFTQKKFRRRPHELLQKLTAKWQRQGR
Sequence of P2Y purinoceptor 2 (Homo sapiens) (P41231 whole entry): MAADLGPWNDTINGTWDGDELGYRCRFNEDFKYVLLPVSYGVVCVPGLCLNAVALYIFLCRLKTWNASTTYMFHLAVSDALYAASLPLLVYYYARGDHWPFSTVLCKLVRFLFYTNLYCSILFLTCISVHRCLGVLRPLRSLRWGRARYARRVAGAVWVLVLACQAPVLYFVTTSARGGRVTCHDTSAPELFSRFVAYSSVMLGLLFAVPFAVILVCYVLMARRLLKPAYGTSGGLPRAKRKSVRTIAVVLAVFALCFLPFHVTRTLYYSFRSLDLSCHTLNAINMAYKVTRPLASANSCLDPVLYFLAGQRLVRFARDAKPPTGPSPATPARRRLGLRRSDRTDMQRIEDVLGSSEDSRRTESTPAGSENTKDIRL
Sequence of P2Y purinoceptor 4 (Homo sapiens) (P51582 whole entry): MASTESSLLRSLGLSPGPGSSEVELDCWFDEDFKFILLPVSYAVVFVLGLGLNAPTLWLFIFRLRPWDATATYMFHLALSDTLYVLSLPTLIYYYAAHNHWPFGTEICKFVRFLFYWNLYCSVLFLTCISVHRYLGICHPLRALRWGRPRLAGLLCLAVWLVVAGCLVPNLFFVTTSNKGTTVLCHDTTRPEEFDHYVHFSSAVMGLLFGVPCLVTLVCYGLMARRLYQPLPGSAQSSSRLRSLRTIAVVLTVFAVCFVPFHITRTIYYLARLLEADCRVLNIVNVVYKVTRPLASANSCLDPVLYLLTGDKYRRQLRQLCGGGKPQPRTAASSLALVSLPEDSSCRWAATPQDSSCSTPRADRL

Drug metabolism [3]: Metabolite_Detected
Drug metabolism [4]: Metabolite_Detected
Compound: O=P(O)(O)CP(=O)(O)O [MEDRONIC ACID]

degraded at 120 h, 2000 µM [6]: 5%
degraded at 120 h, 2000 µM [7]: 8%
degraded at 480 h, 2000 µM [8]: 11%
degraded at 480 h, 2000 µM [9]: 10%
Compound: O=c1ccn([C@@H]2O[C@H](COP(=O)(O)OP(=O)(O)OP(=O)(O)O)[C@@H](O)[C@H]2O)c(=O)[nH]1 [URIDINE TRIPHOSPHATE]

Drug metabolism [2]: Metabolite_Detected
Compound: O=c1ccn([C@@H]2O[C@H](COP(=O)(O)O)[C@@H](O)[C@H]2O)c(=O)[nH]1

Further lines, the compound ahead of its results:

Compound: OP(O)(=S)S
Drug metabolism [1]: Metabolite_Detected
Drug metabolism [2]: Metabolite_Detected
Drug metabolism [3]: Metabolite_Detected

Compound: O=c1ccn([C@@H]2O[C@H](COP(=O)(O)OP(=O)(O)O)[C@@H](O)[C@H]2O)c(=O)[nH]1 [URIDINE_DIPHOSPHATE]
degraded at 672 h, 2000 µM [5]: 7%

Compound: O=c1ccn([C@@H]2O[C@H](COP(O)(=S)S)[C@@H](O)[C@H]2O)c(=O)[nH]1 (some centres undefined)
Drug metabolism [1]: Metabolite_Detected
Drug metabolism [2]: Metabolite_Detected
Drug metabolism [3]: Metabolite_Detected

Compound: Nc1nc(SCc2ccccc2)nc2c1ncn2[C@@H]1O[C@H](COP(O)(=S)OP(=O)(O)OP(=O)(O)O)[C@@H](O)[C@H]1O (some centres undefined)
degraded at 120 h, 2000 µM [6]: 25%
half-life [10]: 11 days

Compound: O=c1ccn([C@@H]2O[C@H](COP(=S)(S)OP(=O)(O)OP(=O)(O)OP(=S)(S)OC[C@H]3O[C@@H](n4ccc(=O)[nH]c4=O)[C@H](O)[C@@H]3O)[C@@H](O)[C@H]2O)c(=O)[nH]1 (some centres undefined)
inhibition [11]: Active
Activity [12]: inactive
inhibition [13]: 27%
Activity [14]: Active
degraded at 120 h, 2000 µM [6]: 6%
Activity [15]: Active
degraded at 120 h, 2000 µM [7]: 9%
inhibition [16]: 80 to 100%
Activity [17]: inactive
Stability [18]: Stable
inhibition [19]: 24%

Compound: O=c1ccn([C@@H]2O[C@H](COP(O)(=S)SCCS)[C@@H](O)[C@H]2O)c(=O)[nH]1 (some centres undefined)
Drug metabolism [2]: Metabolite_Detected
Drug metabolism [3]: Metabolite_Detected
